Experimental data from ChEMBL document CHEMBL4732057, “Design, synthesis and biological evaluation of second-generation benzoylpiperidine derivatives as reversible monoacylglycerol lipase (MAGL) inhibitors” (Eur J Med Chem, 2021).
Calls of active or inactive are those of the source. The rule behind the calls is not given here.

Tests used:
Cannabinoid receptor 2 [1] = target: T1, Cannabinoid receptor 2 (Homo sapiens, UniProt P34972); test: Displacement of [3H]CP55940 from human CB2 receptor incubated for 90 mins by radioligand binding assay
T1 sequence (P34972 whole entry): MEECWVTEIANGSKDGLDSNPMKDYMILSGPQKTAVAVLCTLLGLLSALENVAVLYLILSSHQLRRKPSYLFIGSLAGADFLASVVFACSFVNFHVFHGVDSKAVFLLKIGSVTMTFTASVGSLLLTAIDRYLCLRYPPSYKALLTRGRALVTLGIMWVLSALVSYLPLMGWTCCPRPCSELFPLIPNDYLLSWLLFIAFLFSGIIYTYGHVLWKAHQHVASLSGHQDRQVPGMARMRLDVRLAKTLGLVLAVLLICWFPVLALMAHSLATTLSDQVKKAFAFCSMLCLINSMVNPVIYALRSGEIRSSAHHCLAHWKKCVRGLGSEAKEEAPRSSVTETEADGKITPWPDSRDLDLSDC
In short: (§1)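 Membranes expressing hCB1 or hCB2 in 50 mM Tris-HCl, 2.5 mM EDTA, 5 mM MgCl2, 0.5% BSA, pH 7.4, incubated with compound and 0.5 nM [3H]CP55,940 for 90 min at 30 °C. Nonspecific binding with 10 µM […]; filtered and counted. Screening at 10 µM; two experiments in triplicate.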

[2] = Antiproliferative activity against human PDAC-3 cells assessed as inhibition of cell growth incubated for 72 hrs by SRB assay; format: functional, cell-based; conditions: PDAC-3, 72 h
In short: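 Primary patient-derived PDAC-3 cells, cultured under 20 passages in RPMI-1640 with 10% NBCS. Compounds dissolved in DMSO and tested at 8 concentrations, 156.25 to 20 000 nM. Growth read by sulforhodamine-B assay.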

[3] = target: T2, Monoacylglycerol lipase ABHD6 (Homo sapiens, UniProt Q9BV23); test: Inhibition of human ABHD6 expressed in HEK293 cells using [3H]2-OG as substrate preincubated for 30 mins followed by substrate addition and measured after 5 mins by liquid scintillation spectroscopy; format: cell-based
T2 sequence (Q9BV23 whole entry): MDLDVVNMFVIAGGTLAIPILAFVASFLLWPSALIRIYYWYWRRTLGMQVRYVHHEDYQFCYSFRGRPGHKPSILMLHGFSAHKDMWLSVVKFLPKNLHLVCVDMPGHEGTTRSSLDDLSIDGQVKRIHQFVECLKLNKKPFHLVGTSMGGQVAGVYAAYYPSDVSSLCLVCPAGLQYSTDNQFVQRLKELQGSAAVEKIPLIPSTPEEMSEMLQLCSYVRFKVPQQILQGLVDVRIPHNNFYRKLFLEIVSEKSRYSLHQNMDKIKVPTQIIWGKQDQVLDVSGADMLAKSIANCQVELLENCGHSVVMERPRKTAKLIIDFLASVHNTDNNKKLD
In short: (§2)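 Homogenate (40 µg) of HEK293 cells stably transfected with human ABHD6 or ABHD12, preincubated with compound 30 min at 37 °C in […], 0.1% BSA, pH 7.6. 2-OG 10 µM added for 5 min at 37 °C. Stopped with CHCl3:MeOH; aqueous tritium counted; blanks and nontransfected HEK293 hydrolysis subtracted. Screening at 10 µM.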

[4] = target: T3, Monoglyceride lipase (Homo sapiens) (UniProt Q99685); test: Reversible inhibition of human recombinant MAGL using 4-nitrophenylacetate as substrate at 2 uM preincubated with enzyme for 60 mins followed by 40X dilution and 15 mins later incubated with substrate by microplate reader assay; conditions: time 75.0 min
T3 sequence (whole entry): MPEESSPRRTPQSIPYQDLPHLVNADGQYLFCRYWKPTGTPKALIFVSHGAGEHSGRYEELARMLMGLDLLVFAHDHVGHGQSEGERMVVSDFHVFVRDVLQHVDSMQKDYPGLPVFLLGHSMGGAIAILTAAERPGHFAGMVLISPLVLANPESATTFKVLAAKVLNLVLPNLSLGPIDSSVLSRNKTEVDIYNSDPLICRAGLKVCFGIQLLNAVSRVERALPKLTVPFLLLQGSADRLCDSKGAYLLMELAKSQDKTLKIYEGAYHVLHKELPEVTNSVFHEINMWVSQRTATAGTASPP
In short: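 MAGL (880 ng) incubated 60 min at room temperature with compound at 2 µM in Tris pH 7.2, then diluted 40-fold in buffer. After 15 min, 4-NPA 500 µM stock added and activity read as in the main assay. Compared with 2000 nM and 50 nM undiluted; triplicates of two experiments.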

[5] = target: T4, Monoacylglycerol lipase ABHD6 (Homo sapiens) (UniProt Q9BV23); test: Inhibition of human ABHD6 expressed in HEK293 cells using [3H]2-OG as substrate at 10 uM preincubated for 30 mins followed by substrate addition and measured after 5 mins by liquid scintillation spectroscopy; format: cell-based; conditions: time 35.0 min; in short: as §2
T4 sequence (whole entry): T2 sequence (Q9BV23 whole entry)

Caov-3 cell line = test: Antiproliferative activity against human CAOV3 cells as reduction in cell growth measured after 96 hrs by Celltiter-glo luminescent assay; format: functional, cell-based; conditions: Caov-3, 96 h
In short: (§3)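 Cell lines kept at 37 °C, 5% CO2; 5 × 10^2 cells per well, compound added the day after seeding at 200 to 0.02 µM. Viability read after 96 h by CellTiter-Glo luminescence. IC50 from logistic dose-response curves, in triplicate; error bars are SD.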

[6] = target: T5, Lysophosphatidylserine lipase ABHD12 (Homo sapiens, UniProt Q8N2K0); test: Inhibition of human ABHD12 expressed in HEK293 cells using [3H]2-OG as substrate preincubated for 30 mins followed by substrate addition and measured after 5 mins by liquid scintillation spectroscopy; format: cell-based; in short: as §2
T5 sequence (Q8N2K0 whole entry): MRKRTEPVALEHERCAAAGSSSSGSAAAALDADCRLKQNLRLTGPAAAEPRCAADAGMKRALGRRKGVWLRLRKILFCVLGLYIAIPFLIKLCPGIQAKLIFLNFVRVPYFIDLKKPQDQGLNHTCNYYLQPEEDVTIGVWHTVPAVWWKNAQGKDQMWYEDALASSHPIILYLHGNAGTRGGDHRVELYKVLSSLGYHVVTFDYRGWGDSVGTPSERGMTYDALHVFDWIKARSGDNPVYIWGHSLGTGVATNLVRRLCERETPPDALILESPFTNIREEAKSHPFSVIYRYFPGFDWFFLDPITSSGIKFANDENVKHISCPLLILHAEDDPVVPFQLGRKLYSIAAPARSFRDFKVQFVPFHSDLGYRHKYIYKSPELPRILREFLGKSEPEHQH

Monoglyceride lipase = target: T6, Monoglyceride lipase (Homo sapiens, UniProt Q99685); test: Inhibition of MAGL in human U937 cells assessed as reduction in [3H]glycerol formation using [1,2,3-3H]2-OG as substrate incubated for 15 mins by liquid scintillation spectroscopy; format: cell-based, U-937
T6 sequence (Q99685 whole entry): T3 sequence (whole entry)
In short: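 Intact U937 cells (1.0 × 10^6) in Tris-HCl 10 mM, EDTA 1 mM, 0.1% BSA, pH 8, given compound at 37 °C. Then 15 min at 37 °C with shaking. MAGL: 10 µM 2-OG plus 0.5 nM [3H]2-OG. FAAH: 1 µM AEA plus 2 nM [3H]AEA. Aqueous-phase tritium counted; three experiments in triplicate.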

Cannabinoid receptor 2 [7] = target: T1, Cannabinoid receptor 2; test: Displacement of [3H]CP55940 from human CB2 receptor at 10 uM incubated for 90 mins by radioligand binding assay; in short: as §1
Cannabinoid receptor 1 = Cannabinoid receptor 1 (Homo sapiens, UniProt P21554); test: Displacement of [3H]CP55940 from human CB1 receptor incubated for 90 mins by radioligand binding assay; in short: as §1
Chain of Cannabinoid receptor 1 (P21554 whole entry): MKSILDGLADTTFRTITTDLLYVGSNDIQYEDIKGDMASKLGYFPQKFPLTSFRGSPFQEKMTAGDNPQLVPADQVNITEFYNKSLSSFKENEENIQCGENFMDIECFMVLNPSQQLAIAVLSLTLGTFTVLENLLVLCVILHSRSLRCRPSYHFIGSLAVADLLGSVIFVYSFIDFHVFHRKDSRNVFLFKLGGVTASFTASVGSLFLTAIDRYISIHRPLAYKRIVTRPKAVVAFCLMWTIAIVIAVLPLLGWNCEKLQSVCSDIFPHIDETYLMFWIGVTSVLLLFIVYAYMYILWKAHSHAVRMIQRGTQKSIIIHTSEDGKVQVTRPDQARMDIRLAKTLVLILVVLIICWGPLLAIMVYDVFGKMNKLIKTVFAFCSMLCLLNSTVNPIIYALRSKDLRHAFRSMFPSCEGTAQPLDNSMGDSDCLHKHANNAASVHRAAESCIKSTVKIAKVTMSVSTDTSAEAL

HCT-116 = test: Antiproliferative activity against human HCT116 cells as reduction in cell growth measured after 96 hrs by Celltiter-glo luminescent assay; format: functional, cell-based; conditions: HCT-116, 96 h; in short: as §3
SK-OV-3 = test: Antiproliferative activity against human SKOV3 cells as reduction in cell growth measured after 96 hrs by Celltiter-glo luminescent assay; format: functional, cell-based; conditions: SK-OV-3, 96 h; in short: as §3

IC50 (Cannabinoid receptor 2 [1]) | IC50 [3] | inhibition [4] | inhibition [5] | IC50 [6] | IC50 (Monoglyceride lipase) | inhibition (Cannabinoid receptor 2 [7]) | IC50 (Cannabinoid receptor 1) | IC50 (HCT-116) | IC50 (SK-OV-3) | SMILES | IC50 [2] | IC50 (Caov-3 cell line)
> 10 µM | > 10 µM | Active | 10% | > 10 µM | 1.23 µM | < 10% | > 10 µM | 5.3 µM | 12 µM | O=C(c1ccc(Cc2ccccc2)cc1)C1CCN(C(=O)c2cc(O)c(F)cc2F)CC1 | 12 µM | 44 µM
> 10 µM | > 10 µM | Active | 18% | > 10 µM | 0.568 µM | < 10% | > 10 µM | 15 µM | 11 µM | O=C(c1ccc(Sc2ccccc2)cc1)C1CCN(C(=O)c2cc(O)c(F)cc2F)CC1 | 14.6 µM | 42 µM
> 10 µM | > 10 µM | Active | 40% | > 10 µM | 0.868 µM | < 10% | > 10 µM | 5.1 µM | 4.6 µM | O=C(c1ccc(Sc2ccccc2)cc1)C1CCN(C(=O)c2cc(O)ccc2F)CC1 | 9.28 µM | 34 µM
> 10 µM | > 10 µM | Active | 21% | > 10 µM | 0.844 µM | < 10% | > 10 µM | 17 µM | 8 µM | O=C(c1ccc(Cc2ccccc2)cc1)C1CCN(C(=O)c2cc(O)ccc2F)CC1 | 12.5 µM | 70 µM
